From ChEMBL document CHEMBL2321865 (J Med Chem, 2013) come the findings set out here.

Structures are written as SMILES. The source made the active and inactive calls.

The subject of assay [1] is Mus musculus. Nature of the assay: Antinociceptive activity in CD1 mouse assessed as paw licking and jumping latency at 0.6 nmol, icv measured after 15 to 30 mins by hot plate test. It is filed as functional, organism-based. Summed up: (§1)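 Male CD-1 mice, 25-30 g, lightly isoflurane-anaesthetised; i.c.v. injection 2 mm caudal, 2 mm lateral to bregma, 3 mm deep, 5 µL. Hot plate held at 55.0 °C; latency to paw lick or jump, cut-off 60 s. Baseline is the mean of three readings 15 min apart. Latencies taken at 15-120 min after dosing and expressed as %MPE.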
(Hot-plate and tail-flick tests time the reaction to a heat stimulus.)

For assay [2], the system named is Mus musculus. Nature of the assay: Antinociceptive activity in CD1 mouse assessed as tail withdrawal latency at 3000 nmol, iv measured after 15 to 60 mins by tail flick test relative to vehicle-treated control. The format is functional. The method in brief:
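Male CD-1 mice, lightly isoflurane-anaesthetised, given tail-vein injection at 5 mL/kg. Tail-flick latency to radiant heat focused 3-4 cm from the tail tip, cut-off 15 s. Baseline is the mean of three readings; readings at 15-180 min; expressed as %MPE. Mean ± S.E.M.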

The test system of assay [3] is Mus musculus. Put plainly: Antinociceptive activity in CD1 mouse assessed as paw licking and jumping latency at 3000 nmol, iv measured after 15 to 60 mins by hot plate test relative to vehicle-treated control. It is filed as functional. The method in brief: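 Male CD-1 mice, 25-30 g, lightly isoflurane-anaesthetised, dosed into the tail vein at 5 mL/kg. Hot plate at 55.0 °C; latency to paw lick or jump, cut-off 60 s. Baseline is the mean of three readings 15 min apart; readings to 180 min. %MPE = (post-drug − baseline)/(cut-off − baseline)×100. Mean ± S.E.M.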

The test system of assay [4] is Mus musculus. Put plainly: Antinociceptive activity in CD1 mouse assessed as paw licking and jumping latency at 0.6 nmol, icv measured after 30 to 45 mins by hot plate test relative to vehicle-treated control. It is filed as functional. Summed up:
as §1

The subject of assay [5] is Mus musculus. Nature of the assay: Antinociceptive activity in CD1 mouse assessed as tail withdrawal latency at 0.6 nmol, icv measured after 15 to 30 mins by tail flick test. It is filed as functional, organism-based. The method in brief: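 Male CD-1 mice given i.c.v. injection (5 µL; 2 mm caudal, 2 mm lateral to bregma, 3 mm deep) under light isoflurane. Radiant heat focused 3-4 cm from the tail tip; withdrawal latency recorded, cut-off 15 s. Baseline is the mean of three readings 15 min apart; readings at 15-120 min; %MPE.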

Assay [6] has as its target Delta-type opioid receptor (Mus musculus, UniProt P32300). Nature of the assay: Inhibition of DOR in ICR mouse vas deferens assessed as inhibition of electrically-stimulated muscle contraction after 3 mins. Also on record: species or system Muscle tissue. Summed up:
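Vas deferens from male ICR mice, 25-30 g, in Mg-free Krebs at 37 °C under 95% O₂/5% CO₂. Transmural stimulation at 0.1 Hz, 2.0 ms pulses, supramaximal voltage. Cumulative curves over five to seven concentrations; inhibition read 3 min after each addition. IC₅₀ from a Hill fit, at least four assays.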

The next assay has as its target Mu-type opioid receptor (Cavia porcellus, UniProt P97266). Nature of the assay: Inhibition of MOR in Hartley guinea pig ileum longitudinal muscle myenteric plexus assessed as inhibition of electrically-stimulated muscle contraction after 3 mins. The format is tissue-based. Summed up:
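Longitudinal muscle-myenteric plexus strips from male Hartley guinea pigs (150-400 g) in oxygenated Krebs at 37 °C. Stimulated at 0.1 Hz, 0.4 ms pulses, supramaximal voltage. […] IC₅₀ by Hill fit, at least four assays.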

The target of assay [7] is Delta-type opioid receptor (Rattus norvegicus, UniProt P33533). Nature of the assay: Displacement of [3H]Deltorphin from DOR in Sprague-Dawley rat brain membrane after 180 mins by scintillation counting analysis. The format is cell membranes. Summed up:
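Whole brain homogenate from male Sprague-Dawley rats, pre-incubated 30 min at 25 °C to remove endogenous opioids. Six to seven test concentrations; rapid filtration; nonlinear least-squares fit; at least two assays, each in duplicate.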

Delta-type opioid receptor (Rattus norvegicus, UniProt P33533), sequence (P33533 whole entry): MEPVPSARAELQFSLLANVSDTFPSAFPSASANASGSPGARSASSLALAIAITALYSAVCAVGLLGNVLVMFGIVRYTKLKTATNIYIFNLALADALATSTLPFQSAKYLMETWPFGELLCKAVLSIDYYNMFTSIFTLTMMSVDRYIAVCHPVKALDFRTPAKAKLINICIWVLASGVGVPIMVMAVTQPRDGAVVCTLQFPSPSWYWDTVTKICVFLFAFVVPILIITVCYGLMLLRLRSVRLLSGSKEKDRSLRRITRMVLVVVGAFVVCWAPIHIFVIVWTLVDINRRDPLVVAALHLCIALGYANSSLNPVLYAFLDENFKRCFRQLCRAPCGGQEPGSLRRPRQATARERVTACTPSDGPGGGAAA
Mu-type opioid receptor, sequence (P97266 whole entry): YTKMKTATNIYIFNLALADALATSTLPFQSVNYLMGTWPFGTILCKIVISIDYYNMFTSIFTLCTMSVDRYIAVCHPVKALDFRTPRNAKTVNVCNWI
Delta-type opioid receptor (Mus musculus, UniProt P32300), sequence (P32300 whole entry): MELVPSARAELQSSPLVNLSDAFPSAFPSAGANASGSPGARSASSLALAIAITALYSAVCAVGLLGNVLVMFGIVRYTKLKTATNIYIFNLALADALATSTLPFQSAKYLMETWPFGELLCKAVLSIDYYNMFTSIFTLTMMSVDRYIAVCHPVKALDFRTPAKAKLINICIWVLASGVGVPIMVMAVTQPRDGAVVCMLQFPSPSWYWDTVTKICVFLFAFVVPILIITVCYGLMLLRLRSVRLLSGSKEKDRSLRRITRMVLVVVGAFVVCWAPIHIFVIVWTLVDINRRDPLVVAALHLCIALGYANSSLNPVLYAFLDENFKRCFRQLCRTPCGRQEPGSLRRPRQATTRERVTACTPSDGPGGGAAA

As for `C[C@@H](NC(=O)[C@@H](N)Cc1ccc(O)cc1)C(=O)NCC(=O)N[C@@H](Cc1ccccc1)C(=O)NNC(=O)[C@H](Cc1ccccc1)NC(=O)CNC(=O)[C@@H](C)NC(=O)[C@@H](N)Cc1ccc(O)cc1` [BIPHALIN], the result in the assay with Mus musculus [1], with Mus musculus [2], in the assay with Mus musculus [3] and in the assay with Mus musculus [5] was Active. For the same molecule, in the assay on Mus musculus [4], the MPE was 100%.
In the case of `C[C@@H](NC(=O)C[C@@H](N)Cc1ccc(O)cc1)C(=O)NCC(=O)N[C@@H](Cc1ccccc1)C(=O)N[C@H](CC(=O)N[C@H](C)C(=O)NCC(=O)N[C@@H](Cc1ccccc1)C(N)=O)Cc1ccc(O)cc1`, the IC50 (commonly the midpoint of a concentration-inhibition curve) worked out at 0.71 µM in assay [6] and 0.67 µM at Mu-type opioid receptor. In addition, the Ki (in general, the equilibrium dissociation constant of an inhibitor or competing ligand from its target) in assay [7] was 0.48 µM.
